# Only some compounds are listed: those with a hit (about 1.1% of all), similar ones and a draw of the others.
# TNAP inh hi DEA: TNAP (human) inhibition, high acceptor; inhibition, % at 20 µM; purified TNAP, CDP-star luminescence, 1 M DEA; P05186; actives 0.03% (n = 200,000); AID 1135;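 active means over 50% inhibition of tissue-nonspecific alkaline phosphatase at 20 µM in the single-dose screen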;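 further: plate controls were DMSO wells for no effect and EDTA-quenched wells as full inhibition for full effect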
# Target sequence (P05186 whole entry, looked up): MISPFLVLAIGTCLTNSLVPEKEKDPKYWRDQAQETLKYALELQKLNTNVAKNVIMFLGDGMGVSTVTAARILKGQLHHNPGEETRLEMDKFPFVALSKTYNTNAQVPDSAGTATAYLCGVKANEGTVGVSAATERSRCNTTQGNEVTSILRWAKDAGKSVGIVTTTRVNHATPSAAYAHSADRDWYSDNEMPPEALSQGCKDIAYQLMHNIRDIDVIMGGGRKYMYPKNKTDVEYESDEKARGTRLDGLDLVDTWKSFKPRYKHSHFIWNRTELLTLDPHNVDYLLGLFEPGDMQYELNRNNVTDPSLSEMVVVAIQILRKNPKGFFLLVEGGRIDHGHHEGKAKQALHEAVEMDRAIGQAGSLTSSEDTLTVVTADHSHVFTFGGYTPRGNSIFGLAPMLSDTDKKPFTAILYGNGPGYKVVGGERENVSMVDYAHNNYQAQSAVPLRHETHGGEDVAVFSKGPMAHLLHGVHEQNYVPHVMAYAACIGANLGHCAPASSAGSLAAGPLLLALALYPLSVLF
# S1P3 antagonist: antagonists of human S1P3 receptor; CHO S1P3 NFAT-BLA reporter, FRET fluorescence, antagonist mode; inhibition, % at 4.98 µM; actives 0.27% (n = 170,000); AID 485;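 active means inhibition above the plate cutoff, the mean inhibition of test wells on that plate plus 3 SD, cut at about 28% in these data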;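 further: cells challenged with S1P at its EC80 of 0.8 µM; blue over green emission ratio from cleaved BLA substrate after 4 h stimulation; 0% = S1P-stimulated wells and 100% = unstimulated DMSO-only wells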
# S1P4 antagonist: blocks the human S1P4 receptor; O95977; S1P4-expressing cells, antagonist mode, reporter read-out; inhibition, % at 4.98 µM; actives 0.26% (n = 220,000); AID 1510; in the data active means inhibition above about 29%;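 further: 0% = wells stimulated with agonist and 100% = vehicle wells without agonist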
# TNAP inh no acc: inhibitors of human TNAP without phosphate acceptor; P05186; inhibition, % at 20 µM; actives 0.26% (n = 200,000); purified TNAP, CDP-star luminescence, 30 min; AID 1012;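 active means tissue-nonspecific alkaline phosphatase inhibition above about 50% at 20 µM in the single-dose screen, limit read from the data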;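 further: 0% = DMSO negative control and 100% = EDTA positive control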
# TNAP act hiacc: TNAP (human) activation, high acceptor. activation factor at 20 µM. purified TNAP, CDP-star luminescence, 1 M DEA, 30 min; hits give high values; 0 = EDTA background, 1 = DMSO-only activity. P05186. 200,000 tested, under 10 active;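 active means activation factor at least 2 at 20 µM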
#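 Assay system: human TNAP; Input: enzyme diluted 1/800 final; Reagent: CDP-star luminogenic substrate at 100 µM final; Timing: 30 min, room temperature; Signal: luminescence; Evaluation: TNAP activation factor scaled between EDTA and DMSO control wells.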
# S1P4 ag: human S1P4 receptor agonism; S1P4-expressing cell line, agonist reporter assay; activation, % at 4.98 µM; actives 0.35% (n = 220,000); AID 1509; in the data active means activation above about 11%;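 further: 0% = DMSO vehicle and 100% = reference agonist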
# * = called active by the depositor; nt = no result shown.
SMILES,TNAP inh hi DEA,S1P3 antagonist,S1P4 antagonist,TNAP inh no acc,TNAP act hiacc,S1P4 ag
CCOc1ccc(/C=N/NC(=O)c2cc(-c3cccn3C)n[nH]2)cc1,7.4,-8.4,-9.5,79.1*,0.9,1.5
NC1=NC(=O)S/C1=C\c1ccc(F)cc1,-3.4,-15.6,-23.8,-10.0,1,0.0
Cc1sc(NC(=O)c2ccco2)c(CN2CCN(c3ccc(F)cc3)CC2)c1C,0.3,nt,7.7,-8.5,1,1.1
CCc1[nH]nc2c1C(C1C=CCCC1)C(C#N)=C(N)O2 (configuration not stated),-4.9,-18.0,-1.7,70.0*,1,0.3
COc1ccc2c(c1)C(=O)C(=O)N2,4.6,6.4,-20.9,-4.7,1,-2.0
CSc1nc(-c2ccc(Cl)cc2)nn1S(=O)(=O)c1ccc(Cl)cc1,-0.3,nt,-7.5,-0.5,1,-2.3
C/C(N)=C(/C#N)C(=O)CSc1ccccc1F,-2.6,-1.8,-9.4,-5.2,1,-0.2
CCCCC(=O)NC(=S)NNC(=O)c1ccc(OC)cc1,-7.2,-11.9,-11.7,-69.8,1.1,0.6
CC(C)Sc1nc2ncnc(N)c2[nH]1,-1.5,-18.3,-11.1,58.0*,1,-0.5
N#C/C(=C\c1ccncc1)c1nc2ccccc2o1,nt,-18.2,21.8,nt,nt,-1.3
NS(=O)(=O)c1ccc(CCNC(=O)CNS(=O)(=O)c2cccc(Br)c2)cc1,12.5,-9.9,-5.6,76.5*,0.9,-1.5
O=C(Nc1nc(-c2ccccc2)cs1)C1CCCCN1S(=O)(=O)c1ccccc1 (configuration not stated),-3.9,97.7*,-0.8,-4.0,1,-0.2
COc1ccccc1NC(=O)N1CCCC(C(=O)Nc2cccc(C)c2C)C1 (configuration not stated),-4.2,-6.2,-3.2,-9.6,1,0.7
Cn1cccc1-c1cc(C(=O)O)[nH]n1,1.9,15.3,nt,69.6*,1,nt
CCC(=O)n1nc(-c2ccc(Cl)cc2)nc1SC,0.3,nt,-8.7,60.5*,1,-1.5
O=C(COC(=O)c1ccc(Cl)c(S(=O)(=O)NCc2ccccc2)c1)NCC1CCCO1 (configuration not stated),-2.1,-16.1,12.3,-10.1,1,2.1
COc1ccc(O)c(-c2[nH]ncc2C(=O)c2ccccc2)c1,-4.8,nt,-24.4,-14.6,1,2.0
COc1ccc(-c2nc(-c3cccc([N+](=O)[O-])c3O)cc(=O)o2)cc1OC,11.6,-13.2,-19.4,1.5,0.9,2.7
COc1ccccc1S(=O)(=O)c1ccccc1[N+](=O)[O-],-2.8,0.4,1.3,-3.3,1,2.5
Cc1cc(C(=O)Nc2ccc(OCc3ccccc3)cc2)c(C)o1,-0.5,-5.1,9.7,-0.3,1,-0.4
COc1ccc(-c2[nH]ncc2CN2CCC(OCc3cccnc3)CC2)c(F)c1,-6.6,-6.2,-5.0,74.0*,1.1,2.5
Cc1nc2c3cnn(-c4ccc(C)c(C)c4)c3ncn2n1,2.5,-12.5,-4.8,81.2*,1,-0.4
COc1nc(OC)nc(Oc2ccc(Cl)cc2[N+](=O)[O-])n1,2.6,7.5,2.8,-13.1,1,2.6
O=C(/C=C/c1ccccc1)NNC1=NS(=O)(=O)c2ccccc21,-7.3,-9.8,1.2,-38.2,1.1,0.5
Cc1ccc2[nH]c3c(=O)n(CCC4=CCCCC4)cnc3c2c1,-6.0,nt,-5.4,-13.2,1.1,1.3
SMILES,TNAP inh hi DEA,S1P3 antagonist,S1P4 antagonist,TNAP inh no acc,TNAP act hiacc,S1P4 ag
COc1ccccc1N1CCN(/N=C/c2ccc(O)c(O)c2)CC1,0.6,-16.3,-13.0,53.9*,1,-0.6
COc1cc(/C=C2/C(=O)c3cccc([N+](=O)[O-])c3C2=O)c(Br)cc1O,35.1,4.7,6.2,66.2*,0.6,-0.6
Cc1sc(NC(=O)c2ccco2)c(CN2CCN(c3ccccn3)CC2)c1C,-5.7,64.5*,-11.1,-10.6,1.1,1.6
N/C(CCS(=O)(=O)c1ccc(Cl)cc1)=N\OC(=O)c1ccccc1C(F)(F)F,nt,-8.5,7.0,nt,nt,0.4
COC(=O)c1cc(Cl)cc(Cl)c1OS(=O)(=O)N(C)C,-5.4,-5.7,-3.4,-9.5,1.1,0.6
C/C(=C/C(=O)O)C(=O)Nc1cccc(C(F)(F)F)c1,-0.2,-23.3,-11.3,-9.7,1,-0.7
CC(=O)c1sc(NC(=O)C2(F)C(F)(F)C(F)(F)C(F)(F)C(F)(F)C2(F)F)nc1C,-9.3,76.1*,-1.7,-3.7,1.1,0.5
COc1cc(C2C(C#N)=C(N)Oc3n[nH]c(-c4cccs4)c32)cc(OC)c1O (configuration not stated),38.3,-18.2,2.6,53.8*,0.6,0.5
CC(C)c1cc(C(=O)N/N=C/c2ccco2)n[nH]1,-2.5,-20.0,-14.3,61.2*,1,-0.6
C/C(=N\NC(=O)c1ccccc1O)C1C(=O)c2ccccc2C1=O,12.2,nt,-11.8,59.8*,0.9,4.7
O=C(Nc1ccccc1)N1CCCC1c1cccs1 (configuration not stated),nt,3.4,-6.0,nt,nt,1.8
Cc1ccc[n+](-c2nc([O-])sc2C=O)c1,0.8,-9.1,-2.6,-6.9,1,80.8*
CN(C)c1ccc(N/C(N)=N/c2nc(C(F)(F)F)cc(C(F)(F)F)n2)cc1,-0.6,-9.2,2.7,0.8,1,0.8
CCOC(=O)c1ccc(N2CSC3=C(C#N)C(c4cccs4)CC(=O)N3C2)cc1 (configuration not stated),-8.3,95.8*,-22.6,-9.5,1.1,-1.1
O=C(N/N=C/c1ccco1)c1cc(-c2cccs2)[nH]n1,15.0,-2.6,2.7,87.2*,0.8,0.1
COc1ccc(-c2nc3c(-c4ccc(F)cc4)cnn3cc2C)cc1F,-3.8,8.9,-9.3,-7.2,1,3.2
COc1ccc(S(=O)(=O)NC(CC(=O)NCCc2ccc(OC)c(OC)c2)c2ccco2)cc1 (configuration not stated),-4.6,94.0*,-20.0,-10.4,1,0.3
CN(C)c1ccc(/C=C2\N=C(c3ccc(Cl)c([N+](=O)[O-])c3)NC2=O)cc1,44.6,-14.0,0.0,50.5*,0.6,-0.1
Cc1ccc(C2C(C#N)=C(N)Oc3n[nH]c(-c4cccs4)c32)cc1 (configuration not stated),7.3,nt,-12.7,9.2,0.9,1.0
COc1ccccc1-c1nc(SCc2ccccn2)n[nH]1,-1.4,-9.8,nt,84.3*,1,nt
COc1ccc(CCN(C(=O)c2ccccc2)C2=CC3CCC(C2)N3C)cc1OC (configuration not stated),-0.9,85.4*,-11.2,-4.9,1,-0.7
CC(=O)c1cnn(-c2ccc(Cl)c(Cl)c2Cl)c1C,nt,0.9,-6.4,nt,nt,1.3
O=C(CSc1ccc2ccccc2c1)NCCc1ccc(O)c(O)c1,-2.2,-15.9,11.5,53.6*,1,-2.8
COc1ccc(-c2nc(N=Nc3ccc(O)cc3)n[nH]2)cc1,28.7,-5.5,-6.7,74.3*,0.7,1.7
O=C(Oc1cccc2cccnc12)c1ccc2c(c1)OCCO2,-7.2,60.8*,-20.0,-13.2,1.1,0.3
O=C(Cn1cnc2ccccc2c1=O)Nc1ccccc1N1CCOCC1,-1.5,-17.0,13.1,-13.5,1,-2.9

# Bioassay records: PubChem BioAssay, several laboratories
